The source of these data is ChEMBL document CHEMBL1138322 (J Med Chem, 2007).

The source made the active and inactive calls. No cut-off for these calls is given here.

For one data set, the system named is Adipocyte. The data set is described as follows: Inhibition of lipolysis in human adipocytes. The format is functional, cell-based. In a few lines: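 Inhibition of lipolysis in human adipocytes, read as reduction of free fatty acid release.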
For another data set, the target named is T1, Cytochrome P450 2C8 (Homo sapiens, UniProt P10632).
T1 sequence (P10632 whole entry): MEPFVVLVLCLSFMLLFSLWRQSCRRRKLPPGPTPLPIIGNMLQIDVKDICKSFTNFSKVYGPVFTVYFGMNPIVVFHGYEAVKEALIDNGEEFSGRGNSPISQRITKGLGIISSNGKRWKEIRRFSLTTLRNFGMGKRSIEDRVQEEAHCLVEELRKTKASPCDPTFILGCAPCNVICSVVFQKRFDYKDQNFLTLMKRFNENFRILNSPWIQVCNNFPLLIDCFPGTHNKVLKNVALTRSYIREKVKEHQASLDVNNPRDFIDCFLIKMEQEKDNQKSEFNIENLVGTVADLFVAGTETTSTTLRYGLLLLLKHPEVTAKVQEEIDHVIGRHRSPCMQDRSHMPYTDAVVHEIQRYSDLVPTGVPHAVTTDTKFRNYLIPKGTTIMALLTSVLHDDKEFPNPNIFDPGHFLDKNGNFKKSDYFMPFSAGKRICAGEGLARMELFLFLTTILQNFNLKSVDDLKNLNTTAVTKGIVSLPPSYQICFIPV
In words: Inhibition of CYP2C8 in human liver microsomes. The class given is ADME, Microsome. The essentials: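 Human liver microsome CYP2C8 inhibition with taxol as substrate and montelukast as positive control; IC50 reported.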

In another data set the target is Cytochrome P450 2C9 (Homo sapiens, UniProt P11712). In words: Inhibition of CYP2C9 in human liver microsomes. The format is ADME, Microsome.
A short description of data set [1]: Volume of distribution at steady state in mouse at 1 mg/kg, iv or 2 mg/kg, po. As to conditions: in vivo, read-out: Vdss. The format is ADME, organism-based. In a few lines: (§1)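 Mouse PK. Intravenous dose 1 mg/kg and oral dose 2 mg/kg, both given in DMSO/PEG400/water (5:40:55 v:v:v).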
Data set [2] is described as follows: Half life in mouse at 1 mg/kg, iv or 2 mg/kg, po. The class given is ADME, organism-based. As to conditions: in vivo. In a few lines:
as §1

A short description of data set [3]: Clearance in mouse at 1 mg/kg, iv or 2 mg/kg, po. As to conditions: in vivo. The class given is ADME, organism-based. The essentials: as §1
Data set [4] in a line: Cmax in mouse at 1 mg/kg, iv or 2 mg/kg, po. The format is ADME, organism-based. As to conditions: in vivo. In a few lines: as §1
Data set [5] in a line: Oral bioavailability in mouse at 2 mg/kg, po. The format is ADME, organism-based. As to conditions: in vivo. The essentials:
as §1

The test system of data set [6] is Mus musculus. In words: Reduction of plasma free fatty acid levels in po dosed mouse after 15 mins. The format is functional, organism-based. As to conditions: for ED50: po. In a few lines: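 Mice dosed orally. Plasma free fatty acids and plasma compound level both measured at 15 min post-dosing.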
Data set [7] can be described thus: Plasma concentration in mouse at 3 mg/kg, ip after 5 mins.
Data set [8] concerns Mus musculus. The data set is described as follows: Drug level in mouse at 10 mg/kg, po. As to conditions: read-out: Activity, in vivo.
The test system of data set [9] is Mus musculus. In words: Vasodilation effect in mouse ear at 100 mg/kg, ip. The class given is functional, organism-based. Also on record: dose 100 mg/kg. In a few lines:
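Flushing model in mice. Compound given i.p. in 5% DMSO/40% PEG400/55% water. Vasodilation read as the change in ear blood perfusion by laser Doppler flowmetry.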

Data set [10] has as its target T2, Hydroxycarboxylic acid receptor 2 (Mus musculus, UniProt Q9EP66). In words: Agonist activity at mouse GPR109A by [35S]GTP-gamma-S binding assay. The format is functional.
In data set [11] the target is T2, Hydroxycarboxylic acid receptor 2. The data set is described as follows: Displacement of [3H]niacin from mouse GPR109A.
A short description of data set [12]: Therapeutic index, ratio of vasodilating effect to IC50 for FFA reduction in mouse. The class given is organism-based. The settings on record: in vivo. The essentials: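 Mouse ear vasodilation (flushing) measured as the change in blood perfusion by laser Doppler flowmetry after i.p. dosing in 5% DMSO/40% PEG400/55% water, with plasma drug level taken post-dose. Plasma FFA reduction was measured after p.o. dosing, with compound and FFA plasma levels at 15 min. TI = minimum plasma level inducing flushing ÷ in vivo IC50 for FFA reduction.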

Data set [13] can be described thus: Plasma concentration in mouse at 100 mg/kg, ip after 15 mins. Also on record: dose 100 mg/kg, route intraperitoneal. The class given is ADME, organism-based. The essentials:
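After an i.p. dose in the mouse ear vasodilation study, plasma compound level measured at 15 min post-dose.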

Sequence of Cytochrome P450 2C9 (P11712 whole entry): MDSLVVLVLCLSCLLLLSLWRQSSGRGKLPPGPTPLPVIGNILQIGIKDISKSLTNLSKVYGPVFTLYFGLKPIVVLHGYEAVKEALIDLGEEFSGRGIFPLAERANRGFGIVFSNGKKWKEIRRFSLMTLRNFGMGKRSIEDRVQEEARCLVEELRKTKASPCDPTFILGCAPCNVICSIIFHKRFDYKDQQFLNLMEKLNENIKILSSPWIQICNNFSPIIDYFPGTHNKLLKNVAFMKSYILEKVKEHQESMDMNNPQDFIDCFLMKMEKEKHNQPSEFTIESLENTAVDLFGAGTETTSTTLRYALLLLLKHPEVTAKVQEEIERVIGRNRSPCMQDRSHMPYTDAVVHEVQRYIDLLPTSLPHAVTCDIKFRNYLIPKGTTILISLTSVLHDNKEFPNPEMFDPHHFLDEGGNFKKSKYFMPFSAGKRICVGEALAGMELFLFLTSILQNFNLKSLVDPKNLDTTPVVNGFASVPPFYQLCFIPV
T2 sequence (Q9EP66 whole entry): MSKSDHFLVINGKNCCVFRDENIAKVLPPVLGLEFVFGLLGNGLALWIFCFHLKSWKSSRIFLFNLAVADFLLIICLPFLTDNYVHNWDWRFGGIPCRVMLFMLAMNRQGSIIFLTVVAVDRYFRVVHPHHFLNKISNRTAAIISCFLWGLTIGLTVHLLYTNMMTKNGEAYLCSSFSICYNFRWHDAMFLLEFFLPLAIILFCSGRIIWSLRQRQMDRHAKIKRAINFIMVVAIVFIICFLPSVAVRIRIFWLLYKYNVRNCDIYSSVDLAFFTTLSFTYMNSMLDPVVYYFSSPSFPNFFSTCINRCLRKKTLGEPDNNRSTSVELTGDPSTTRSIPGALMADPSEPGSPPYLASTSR

With `O=C(CCc1nc(-c2ccc(O)cn2)no1)Nc1ccccc1C(=O)O`, the values for the IC50 with Adipocyte, against Cytochrome P450 2C8 and against Cytochrome P450 2C9 were 0.005 µM, greater than 100 µM and greater than 100 µM, respectively.

Turning to `Cc1c(CCC(=O)Nc2ccccc2C(=O)O)cnn1-c1ccc(O)cc1`, the IC50 is 0.04 µM with Adipocyte, 19 µM at Cytochrome P450 2C8 and 15 µM at Cytochrome P450 2C9. For the same molecule, in [1], the Vd is 0.88 L/kg. Besides, the half-life in data set [2] was 1.1 h. The same molecule yielded a clearance in [3] of 1.56 L/h/kg. The Cmax in [4] worked out at 0.03 µM. This molecule also returned a bioavailability in [5] of 2.5%.

With `O=C(CCc1ccc(-c2ccc(O)cc2Cl)cc1)Nc1ccccc1C(=O)O`, the Vd in data set [1] is 0.35 L/kg. Further, the IC50 at Cytochrome P450 2C8 and at Cytochrome P450 2C9 was less than 0.4 µM each time. Further, the half-life in data set [2] is 2 h. In data set [3], this molecule returned a clearance of 1.08 L/h/kg. Further, the Cmax in [4] worked out at 0.96 µM. Further, the bioavailability in [5] came to 5%.

The molecule `O=C(O)c1cccnc1` [NIACIN] had an ED50 in the data set on Mus musculus [6] of 8 mg/kg. The same molecule gave a concentration at 5 min in data set [7] of 18 µM. The concentration with Mus musculus [8] stood at 20 µM.

Turning to `O=C(CCc1cnc(-c2ccc(O)cc2Cl)s1)Nc1ccccc1C(=O)O`, in data set [1], the Vd worked out at 0.37 L/kg. In addition, the IC50 turned out to be 1.2 µM at Cytochrome P450 2C8 and 2.8 µM against Cytochrome P450 2C9. In data set [2], this molecule had a half-life of 1.6 h. The same molecule displayed a clearance in [3] of 0.438 L/h/kg. Besides, the Cmax in data set [4] was found to be 2.1 µM. The same molecule returned a bioavailability in data set [5] of 37%.

Take `O=C(CCc1ncc(-c2ccc(O)cn2)s1)Nc1ccccc1C(=O)O`: the figures for the IC50 against Cytochrome P450 2C8 and against Cytochrome P450 2C9 were 9.3 µM and 4.2 µM, respectively.

With `O=C(CCc1ccc(-c2ccc(O)cn2)cc1)Nc1ccccc1C(=O)O`, the Vd in data set [1] was 0.11 L/kg. In addition, the values for the IC50 on Cytochrome P450 2C8 and against Cytochrome P450 2C9 were 8.9 µM and 1.6 µM, respectively. The molecule also showed a half-life in data set [2] of 5.3 h. The same molecule registered a clearance in data set [3] of 0.0228 L/h/kg. This molecule had a Cmax in data set [4] of 5 µM. Also, in data set [5], the bioavailability was determined as 57%.

For the molecule `O=C(CCc1cnc(-c2ccc(O)cn2)s1)Nc1ccccc1C(=O)O`, the Vd in data set [1] came out at 0.62 L/kg. Besides, the half-inhibitory concentration (IC50) was 20.3 µM against Cytochrome P450 2C8 and 5.7 µM against Cytochrome P450 2C9. In data set [2], this molecule showed a half-life of 2.2 h. Also, in data set [3], the clearance was 0.51 L/h/kg. In addition, the concentration in data set [4] peaked (Cmax) at 0.52 µM. The same molecule came in with a bioavailability in data set [5] of 27%.

Consider `O=C(CCc1nc(-c2ccc(O)cc2)no1)Nc1ccccc1C(=O)O`, for which the concentration for half-maximal inhibition (IC50) in the data set on Adipocyte was found to be 0.03 µM; in the data set on Mus musculus [6], 6.9 µM; in data set [11], 0.46 µM. The Vd in data set [1] came out at 1.66 L/kg. The molecule also returned an ED50 in the data set with Mus musculus [6] of 9 mg/kg. Further, in the data set on Mus musculus [9], the result was inactive. Also, the EC50 in data set [10] was 1.6 µM. Besides, the half-life in [2] is 1.3 h. Besides, in data set [3], the clearance turned out to be 2.04 L/h/kg. The selectivity ratio in [12] is greater than 70. The same molecule came in with a concentration at […] in data set [13] of 490 µM. The molecule further returned a Cmax in [4] of 0.12 µM. Besides, the bioavailability in [5] came out at 6%.
